From publication PMC5590101 (Journal of medicinal chemistry, 2016)
“Also recorded” adds a separate entry of the source. Like-named read-outs stand apart in the source and are kept apart here.

Legend:
[1] = system: microtubules in A-10 cells; details: read-out: EC50 for microtubule depolymerization in A-10 cells; results previously published; cited from earlier work
MDA-MB-435 cells [2] = details: read-out: IC50 ± SD MDA-MB-435; results previously published; cited from earlier work
SK-OV-3 [3] = details: read-out: IC50 ± SD SK-OV-3; parental line; results previously published; cited from earlier work
SK-OV-3 MDR1-M6/6 = details: IC50 MDR1-M6/6 / IC50 SK-OV-3; results previously published; cited from earlier work
HeLa [4] = details: read-out: IC50 ± SD HeLa; parental line; results previously published; cited from earlier work
HeLa WTβIII [5] = details: IC50 HeLa WTβIII / IC50 HeLa; results previously published; cited from earlier work
CCRF-CEM = details: NCI panel, leukemia; cited from earlier work
HL-60(TB) = details: NCI panel, leukemia; cited from earlier work
K-562 = details: NCI panel, leukemia; cited from earlier work
MOLT-4 = details: NCI panel, leukemia; cited from earlier work
RPMI-8226 = details: NCI panel, leukemia; cited from earlier work
SR = details: NCI panel, leukemia; cited from earlier work
A549/ATCC = details: NCI panel, NSCLC; cited from earlier work
EKVX = details: NCI panel, NSCLC; cited from earlier work
HOP-62 = details: NCI panel, NSCLC; cited from earlier work
HOP-92 = details: NCI panel, NSCLC; cited from earlier work
NCI-H226 = details: NCI panel, NSCLC; cited from earlier work
NCI-H23 = details: NCI panel, NSCLC; cited from earlier work
NCI-H322M = details: NCI panel, NSCLC; cited from earlier work
NCI-H460 = details: NCI panel, NSCLC; cited from earlier work
NCI-H522 = details: NCI panel, NSCLC; cited from earlier work
COLO 205 = details: NCI panel, colon cancer; cited from earlier work
HCC-2998 = details: NCI panel, colon cancer; cited from earlier work
HCT-116 = details: NCI panel, colon cancer; cited from earlier work
HCT-15 = details: NCI panel, colon cancer; cited from earlier work
HT29 = details: NCI panel, colon cancer; cited from earlier work
KM12 = details: NCI panel, colon cancer; cited from earlier work
SF-268 = details: NCI panel, CNS cancer; cited from earlier work
SF-295 = details: NCI panel, CNS cancer; cited from earlier work
SF-539 = details: NCI panel, CNS cancer; cited from earlier work
SNB-19 = details: NCI panel, CNS cancer; cited from earlier work
SNB-75 = details: NCI panel, CNS cancer; cited from earlier work
U251 = details: NCI panel, CNS cancer; cited from earlier work
LOX IMVI = details: NCI panel, melanoma; cited from earlier work
M14 = details: NCI panel, melanoma; cited from earlier work
MDA-MB-435 = details: NCI panel, melanoma; cited from earlier work
SK-MEL-28 = details: NCI panel, melanoma; cited from earlier work
SK-MEL-5 = details: NCI panel, melanoma; cited from earlier work
IGROVI [6] = details: NCI panel, ovarian cancer; cited from earlier work
OVCAR-3 = details: NCI panel, ovarian cancer; cited from earlier work
OVCAR-4 = details: NCI panel, ovarian cancer; cited from earlier work
OVCAR-5 = details: NCI panel, ovarian cancer; cited from earlier work
OVCAR-8 = details: NCI panel, ovarian cancer; cited from earlier work
NCI/ADR-RES = details: NCI panel, ovarian cancer; cited from earlier work
SK-OV-3 [7] = details: NCI panel, ovarian cancer; cited from earlier work
786–0 = details: NCI panel, renal cancer; cited from earlier work
A498 = details: NCI panel, renal cancer; cited from earlier work
ACHN = details: NCI panel, renal cancer; cited from earlier work
RXF 393 = details: NCI panel, renal cancer; cited from earlier work
SN12C = details: NCI panel, renal cancer; cited from earlier work
TK10 = details: NCI panel, renal cancer; cited from earlier work
UO-31 = details: NCI panel, renal cancer; cited from earlier work
PC-3 = details: NCI panel, prostate cancer; cited from earlier work
DU-145 = details: NCI panel, prostate cancer; cited from earlier work
MCF7 = details: NCI panel, breast cancer; cited from earlier work
MDA-MB-231/ATCC = details: NCI panel, breast cancer; cited from earlier work
HS 578T = details: NCI panel, breast cancer; cited from earlier work
BT-549 = details: NCI panel, breast cancer; cited from earlier work
MDA-MB-468 = details: NCI panel, breast cancer; cited from earlier work
HeLa cells = assay: Cell cycle distribution by flow cytometry; assay type: cell-based; details: 18 h, five-times the IC50
[8] = system: microtubules in A-10 cells; assay: Microtubule depolymerization in A-10 cells; assay type: cell-based, rat; details: for microtubule depolymerization activity: tested up to 10 µM; for fold more potent than (±)-1·HCl, microtubule depolymerizing effects: relative to lead (±)-1·HCl; for fold lower microtubule depolymerizing potency than 3: relative to compound 3
MDA-MB-435 cells [9] = assay: SRB antiproliferative assay, MDA-MB-435; assay type: cell-based; details: for IC50: Homo sapiens, MDA-MB-435, read-out: IC50 ± SD MDA-MB-435; for fold more potent than (±)-1·HCl, antiproliferative activity (MDA-MB-435): relative to lead (±)-1·HCl; for fold lower antiproliferative potency than 3: MDA-MB-435, relative to compound 3
SK-OV-3 [10] = assay: SRB antiproliferative assay, SK-OV-3; assay type: cell-based; details: SK-OV-3 and SK-OV-3 MDR1-M6/6 cell lines
HeLa [11] = assay: SRB antiproliferative assay, HeLa; assay type: cell-based
MDA-MB-435 xenografts = assay: MDA-MB-435 flank xenograft model; assay type: in vivo, nude mice; details: ip, 60 mg/kg days 0 and 2, 50 mg/kg day 8; vs untreated control
Outline: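 Nude mice bilaterally implanted sc in the flank with MDA-MB-435 tumour fragments; dosing began once tumours reached ~200 mm3. Test compound was given ip in PBS containing <5% (v/v) 50:50 Cremophor/DMSO. […] Tumour volumes and body weights were recorded 2–3 times weekly. Final volumes were compared with untreated controls by one-way ANOVA with Dunnett's test.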

NCI 60-cell line panel = assay: NCI cancer cell line panel; assay type: cell-based
IGROVI [12] = assay: NCI panel growth inhibition, IGROVI; assay type: cell-based
Bovine brain tubulin = Bovine brain tubulin (Bos taurus, UniProt P81947+Q6B856); assay: Inhibition of tubulin assembly; assay type: biochemical; details: for fold more potent than (±)-1·HCl, tubulin assembly: relative to lead (±)-1·HCl
Sequence of Bovine brain tubulin (Q6B856 whole entry): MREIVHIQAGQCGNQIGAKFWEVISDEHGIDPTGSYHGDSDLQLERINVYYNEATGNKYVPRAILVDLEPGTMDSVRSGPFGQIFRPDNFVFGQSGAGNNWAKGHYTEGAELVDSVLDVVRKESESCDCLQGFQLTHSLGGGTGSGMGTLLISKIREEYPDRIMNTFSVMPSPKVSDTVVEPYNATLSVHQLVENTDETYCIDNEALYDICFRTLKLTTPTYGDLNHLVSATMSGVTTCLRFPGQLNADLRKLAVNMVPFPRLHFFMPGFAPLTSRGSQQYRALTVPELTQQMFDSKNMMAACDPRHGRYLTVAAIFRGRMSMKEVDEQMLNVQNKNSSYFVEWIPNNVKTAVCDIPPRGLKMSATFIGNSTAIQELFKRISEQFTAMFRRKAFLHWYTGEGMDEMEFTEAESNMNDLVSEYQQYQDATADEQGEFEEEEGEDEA
Sequence of Bovine brain tubulin (P81947 whole entry): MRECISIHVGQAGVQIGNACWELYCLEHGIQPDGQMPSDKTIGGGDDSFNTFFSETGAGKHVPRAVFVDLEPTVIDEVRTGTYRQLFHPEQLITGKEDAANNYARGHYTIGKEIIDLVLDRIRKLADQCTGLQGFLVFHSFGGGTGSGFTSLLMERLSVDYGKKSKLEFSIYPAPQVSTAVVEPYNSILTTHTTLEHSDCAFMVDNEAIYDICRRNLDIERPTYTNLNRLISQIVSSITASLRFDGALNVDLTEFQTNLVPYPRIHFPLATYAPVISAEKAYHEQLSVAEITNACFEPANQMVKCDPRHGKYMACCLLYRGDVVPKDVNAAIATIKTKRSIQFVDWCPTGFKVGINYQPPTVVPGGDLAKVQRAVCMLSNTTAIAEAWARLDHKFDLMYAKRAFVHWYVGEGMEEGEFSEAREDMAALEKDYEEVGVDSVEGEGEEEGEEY

HeLa WTβIII [13] = assay: SRB antiproliferative assay, βIII-tubulin expressing HeLa WTβIII; assay type: cell-based; details: Homo sapiens, read-out: IC50 ± SD HeLa WTβIII

Structure (SMILES): COc1ccc(N(C)c2nc(C)nc3c2CC(C)C3)cc1.Cl (racemic) [(±)-1·HCl, N-(4-methoxyphenyl)-N,2,6-trimethyl-6,7-dihydro-5H-cyclo-penta[d]-pyrimidin-4-aminium chloride]
- EC50 [1]: 56 nM
- IC50 (MDA-MB-435 cells [2]): 17 ± 0.7 nM
- IC50 (SK-OV-3 [3]): 38.6 ± 3.1 nM
- Rr (relative resistance) (SK-OV-3 MDR1-M6/6): 1.2
- IC50 (HeLa [4]): 37.3 ± 4.1 nM
- Rr (relative resistance) (HeLa WTβIII [5]): 0.6
- GI50 (CCRF-CEM): 16.3 nM
- GI50 (HL-60(TB)): < 10 nM
- GI50 (K-562): < 10 nM
- GI50 (MOLT-4): 31.8 nM
- GI50 (RPMI-8226): 15.7 nM
- GI50 (SR): < 10 nM
- GI50 (A549/ATCC): 24.4 nM
- GI50 (EKVX): 19.6 nM
- GI50 (HOP-62): 19.4 nM
- GI50 (HOP-92): 55.4 nM
- GI50 (NCI-H226): 31.5 nM
- GI50 (NCI-H23): 16.4 nM
- GI50 (NCI-H322M): 59 nM
- GI50 (NCI-H460): 23.4 nM
- GI50 (NCI-H522): < 10 nM
- GI50 (COLO 205): 18.3 nM
- GI50 (HCC-2998): 24 nM
- GI50 (HCT-116): 15.1 nM
- GI50 (HCT-15): < 10 nM
- GI50 (HT29): 11.8 nM
- GI50 (KM12): < 10 nM
- GI50 (SF-268): 15.2 nM
- GI50 (SF-295): < 10 nM
- GI50 (SF-539): 11.4 nM
- GI50 (SNB-19): 36.9 nM
- GI50 (SNB-75): < 10 nM
- GI50 (U251): 12.5 nM
- GI50 (LOX IMVI): 22.7 nM
- GI50 (M14): 10.2 nM
- GI50 (MDA-MB-435): < 10 nM
- GI50 (SK-MEL-28): < 10 nM
- GI50 (SK-MEL-5): < 10 nM
- GI50 (IGROVI [6]): 11 nM
- GI50 (OVCAR-3): < 10 nM
- GI50 (OVCAR-4): 26.8 nM
- GI50 (OVCAR-5): 38.5 nM
- GI50 (OVCAR-8): 32.8 nM
- GI50 (NCI/ADR-RES): < 10 nM
- GI50 (SK-OV-3 [7]): 27.5 nM
- GI50 (786–0): 34.8 nM
- GI50 (A498): < 10 nM
- GI50 (ACHN): 14.6 nM
- GI50 (RXF 393): < 10 nM
- GI50 (SN12C): 31.8 nM
- GI50 (TK10): 292 nM
- GI50 (UO-31): 13.4 nM
- GI50 (PC-3): 14.6 nM
- GI50 (DU-145): 21.4 nM
- GI50 (MCF7): < 10 nM
- GI50 (MDA-MB-231/ATCC): 24.6 nM
- GI50 (HS 578T): < 10 nM
- GI50 (BT-549): 21.9 nM
- GI50 (MDA-MB-468): < 10 nM

Structure (SMILES): COc1ccc(/C=C\c2cc(OC)c(OC)c(OC)c2)cc1O [CA-4, combretastatin A-4]
- accumulation of cells in G2/M (HeLa cells): significant accumulation of cells in G2/M

Structure (SMILES): COc1ccc(Nc2ncnc3occ(C)c23)cc1 [Compound 2, N-(4-Methoxyphenyl)-5-methylfuro[2,3-d]pyrimidin-4-amine]
- microtubule depolymerization activity [8]: inactive; also recorded: essentially devoid of activity

Structure (SMILES): COc1ccc(N(C)c2ncnc3occ(C)c23)cc1 [Compound 3, N-(4-Methoxyphenyl)-N,5-dimethylfuro[2,3-d]pyrimidin-4-amine]
- fold more potent than (±)-1·HCl, microtubule depolymerizing effects [8]: 2.3 fold
- IC50 (MDA-MB-435 cells [9]): 4.3 ± 0.3 nM
- fold more potent than (±)-1·HCl, antiproliferative activity (MDA-MB-435) (MDA-MB-435 cells [9]): about 4 fold
- fold higher potency than (±)-1·HCl (SK-OV-3 [10]): 5 fold
- fold better activity than (±)-1·HCl (HeLa [11]; HeLa and HeLa WT βIII cell lines): 4 fold
- accumulation of cells in G2/M (HeLa cells): significant accumulation of cells in G2/M
- antitumor effect (tumor growth) (MDA-MB-435 xenografts): statistically significant antitumor effects; also recorded: statistically significant inhibition of tumor growth; also recorded: significantly inhibited tumor growth
- GI50 (NCI 60-cell line panel): < 10 nM
- GI50 (IGROVI [12]): < 10 nM

Structure (SMILES): CCN(c1ccc(OC)cc1)c1ncnc2occ(C)c12 [Compound 4, N-Ethyl-N-(4-methoxyphenyl)-5-methylfuro[2,3-d]pyrimidin-4-amine]
- fold lower microtubule depolymerizing potency than 3 [8]: 2 fold
- fold more potent than (±)-1·HCl, microtubule depolymerizing effects [8]: equipotent
- IC50 (MDA-MB-435 cells [9]): 8.1 ± 0.5 nM
- fold more potent than (±)-1·HCl, antiproliferative activity (MDA-MB-435) (MDA-MB-435 cells [9]): 1.4–2.1 fold
- fold more potent than (±)-1·HCl, tubulin assembly (Bovine brain tubulin): about 2 fold
- accumulation of cells in G2/M (HeLa cells): significant accumulation of cells in G2/M

Structure (SMILES): COc1ccc(N(c2ncnc3occ(C)c23)C(C)C)cc1 [Compound 5, N-Isopropyl-N-(4-methoxyphenyl)-5-methylfuro[2,3-d]pyrimidin-4-amine]
- microtubule depolymerization activity [8]: ineffective
- IC50 (MDA-MB-435 cells [9]): 504 ± 28 nM
- fold less potent (IC50) than 4 (MDA-MB-435 cells [9]; antiproliferative, relative to N-Et analogue 4): 60 fold

Structure (SMILES): CCCN(c1ccc(OC)cc1)c1ncnc2occ(C)c12 [Compound 6, N-(4-Methoxyphenyl)-5-methyl-N-propylfuro[2,3-d]pyrimidin-4-amine]
- IC50 (MDA-MB-435 cells [9]): 27.3 ± 4.5 nM
- fold more potent than (±)-1·HCl, tubulin assembly (Bovine brain tubulin): about 2 fold

Structure (SMILES): CCCCN(c1ccc(OC)cc1)c1ncnc2occ(C)c12 [Compound 7, N-Butyl-N-(4-methoxyphenyl)-5-methylfuro[2,3-d]pyrimidin-4-amine]
- IC50 (MDA-MB-435 cells [9]): 100 ± 6.5 nM
- fold more potent than (±)-1·HCl, tubulin assembly (Bovine brain tubulin): about 2 fold

Structure (SMILES): CCc1ccc(N(C)c2ncnc3occ(C)c23)cc1 [Compound 8, N-Methyl-N-(4-ethylphenyl)-5-methylfuro[2,3-d]pyrimidin-4-amine]
- fold lower microtubule depolymerizing potency than 3 [8]: 30 fold
- IC50 (MDA-MB-435 cells [9]): 183 ± 13 nM
- fold lower antiproliferative potency than 3 (MDA-MB-435 cells [9]): 43 fold

Structure (SMILES): CSc1ccc(N(C)c2ncnc3occ(C)c23)cc1 [Compound 9, N,5-Dimethyl-N-(4-(methylthio)phenyl)furo[2,3-d]pyrimidin-4-amine]
- fold lower microtubule depolymerizing potency than 3 [8]: 2 fold
- fold more potent than (±)-1·HCl, microtubule depolymerizing effects [8]: equipotent
- IC50 (MDA-MB-435 cells [9]): 12.3 ± 0.9 nM
- fold lower antiproliferative potency than 3 (MDA-MB-435 cells [9]): 3 fold
- fold more potent than (±)-1·HCl, antiproliferative activity (MDA-MB-435) (MDA-MB-435 cells [9]): 1.4–2.1 fold
- fold better than 3, tubulin assembly IC50 (Bovine brain tubulin; relative to compound 3): 3 fold

Structure (SMILES): CC(=O)O[C@H]1C(=O)[C@@]2(C)[C@H]([C@H](OC(=O)c3ccccc3)[C@]3(O)C[C@H](OC(=O)[C@H](O)[C@@H](NC(=O)c4ccccc4)c4ccccc4)C(C)=C1C3(C)C)[C@]1(OC(C)=O)CO[C@@H]1C[C@@H]2O [paclitaxel]
- IC50 (HeLa [11]; Homo sapiens, HeLa, read-out: IC50 ± SD HeLa): 2.8 ± 0.36 nM
- IC50 (HeLa WTβIII [13]): 24 ± 3 nM
